From ChEMBL document CHEMBL1145447, “Synthetic studies of neoclerodane diterpenes from Salvia divinorum: preparation and opioid receptor activity of salvinicin analogues” (J Med Chem, 2007)
The source made the active and inactive calls. The calls are words filed in the database; no cut-off is given here.

What was measured:
[1] = target: T1, Delta-type opioid receptor (Homo sapiens, UniProt P41143); experiment: Displacement of [125I]IOXY from human delta opioid receptor expressed in CHO cells; format: cell-based
T1 sequence (P41143 whole entry): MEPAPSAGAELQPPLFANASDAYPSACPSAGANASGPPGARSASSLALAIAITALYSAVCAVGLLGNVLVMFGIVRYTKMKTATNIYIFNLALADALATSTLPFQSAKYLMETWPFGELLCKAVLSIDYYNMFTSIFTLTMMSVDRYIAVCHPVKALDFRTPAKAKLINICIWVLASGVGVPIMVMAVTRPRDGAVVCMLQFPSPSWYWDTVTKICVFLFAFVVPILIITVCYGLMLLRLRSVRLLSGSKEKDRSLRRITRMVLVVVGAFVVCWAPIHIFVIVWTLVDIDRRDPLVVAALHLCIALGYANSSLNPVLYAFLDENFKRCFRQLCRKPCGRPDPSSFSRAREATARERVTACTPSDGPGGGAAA
In short: (§1)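 Membranes from CHO cells stably transfected with the respective human opioid receptor cDNA (hMOR-, hDOR-, hKOR-CHO). Radioligand [125I]IOXY (SA 2200 Ci/mmol) labels µ, δ and κ sites. Incubation in 50 mM Tris-HCl pH 7.4 with bacitracin, bestatin, leupeptin and chymostatin. Nonspecific binding is defined with 10 µM naloxone. Ki is the mean ± SD of at least two independent determinations.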

[2] = target: T1, Delta-type opioid receptor; experiment: Antagonist activity at human delta opioid receptor expressed in CHO cells by [35S]GTP-gamma-S binding assay; format: functional, cell-based
In short: (§2)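 Antagonism is measured in a [35S]GTP-γ-S binding assay in CHO cells stably transfected with human δ, κ or µ opioid receptor cDNA. Result is given as Ke, the mean ± SD of at least two independent determinations. Test compounds come from 10 mM stocks in 100% DMSO + 10 mM 2-mercaptoethanol, stored at -80 °C. They are diluted in buffer containing 1 mg/mL BSA.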

[3] = target: T2, Kappa-type opioid receptor (Homo sapiens, UniProt P41145); experiment: Antagonist activity at human kappa opioid receptor expressed in CHO cells by [35S]GTP-gamma-S binding assay; format: functional, cell-based; in short: as §2
T2 sequence (P41145 whole entry): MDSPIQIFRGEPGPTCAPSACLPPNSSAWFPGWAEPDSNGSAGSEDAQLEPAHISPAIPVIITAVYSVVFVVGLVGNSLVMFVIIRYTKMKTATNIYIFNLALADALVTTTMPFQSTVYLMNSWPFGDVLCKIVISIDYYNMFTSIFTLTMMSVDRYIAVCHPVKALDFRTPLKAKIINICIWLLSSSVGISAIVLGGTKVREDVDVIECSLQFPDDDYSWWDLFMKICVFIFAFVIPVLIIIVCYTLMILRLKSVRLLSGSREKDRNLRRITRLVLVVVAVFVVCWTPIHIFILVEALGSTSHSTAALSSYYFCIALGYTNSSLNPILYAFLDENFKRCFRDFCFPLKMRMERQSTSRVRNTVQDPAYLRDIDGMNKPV

[4] = target: T2, Kappa-type opioid receptor; experiment: Displacement of [125I]IOXY from human kappa opioid receptor expressed in CHO cells; format: cell-based
In short: as §1, with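 “hKOR-CHO).” for “hKOR-CHO). Radioligand [125I]IOXY (SA 2200 Ci/mmol) labels µ, δ and κ sites.”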

Mu-type opioid receptor [5] = target: T3, Mu-type opioid receptor (Homo sapiens, UniProt P35372); experiment: Antagonist activity at human mu opioid receptor expressed in CHO cells by [35S]GTP-gamma-S binding assay; format: functional, cell-based; in short: as §2
T3 sequence (P35372 whole entry): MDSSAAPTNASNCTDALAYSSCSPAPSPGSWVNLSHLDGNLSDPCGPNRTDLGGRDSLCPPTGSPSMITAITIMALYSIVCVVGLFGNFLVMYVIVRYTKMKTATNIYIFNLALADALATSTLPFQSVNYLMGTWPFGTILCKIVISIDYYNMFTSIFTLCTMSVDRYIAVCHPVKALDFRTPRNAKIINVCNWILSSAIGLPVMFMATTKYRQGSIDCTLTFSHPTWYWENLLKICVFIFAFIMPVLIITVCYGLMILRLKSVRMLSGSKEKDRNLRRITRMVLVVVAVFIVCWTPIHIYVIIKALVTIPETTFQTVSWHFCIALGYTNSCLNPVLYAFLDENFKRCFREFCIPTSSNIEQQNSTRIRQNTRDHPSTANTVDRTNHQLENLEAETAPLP

Mu-type opioid receptor [6] = target: T3, Mu-type opioid receptor; experiment: Displacement of [125I]IOXY from human mu opioid receptor expressed in CHO cells; format: cell-based
In short: as §1, with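 “hKOR-CHO).” for “hKOR-CHO). Radioligand [125I]IOXY (SA 2200 Ci/mmol) labels µ, δ and κ sites.”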

[7] = target: Opioid receptors; delta & kappa (Homo sapiens) (UniProt P41145+P41143); experiment: Selectivity for kappa opioid receptor over delta opioid receptor; format: protein assay
Chain of Opioid receptors; delta & kappa (Homo sapiens) (P41143 whole entry, looked up): as the sequence (P41143 whole entry) above
Chain of Opioid receptors; delta & kappa (Homo sapiens) (P41145 whole entry, looked up): as the sequence (P41145 whole entry) above

[8] = target: Opioid receptors; mu & kappa (Homo sapiens) (UniProt P41145+P35372); experiment: Selectivity for kappa opioid receptor over mu opioid receptor; format: protein assay
Chain of Opioid receptors; mu & kappa (Homo sapiens) (P35372 whole entry, looked up): as the sequence (P35372 whole entry) above
Chain of Opioid receptors; mu & kappa (Homo sapiens) (P41145 whole entry, looked up): as the sequence (P41145 whole entry) above

[9] = target: T2, Kappa-type opioid receptor; experiment: Activity at human kappa opioid receptor expressed in CHO cells by [35S]GTP-gamma-S binding assay relative to U69593; format: functional, cell-based
In short: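 [35S]GTP-γ-S binding in hKOR-CHO cells (stably transfected human receptor). Emax is the percent stimulation relative to the maximal stimulation by U69,593 run in parallel. EC50 and Emax are the mean ± SE of at least three independent experiments. Emax is compared with U69,593 by one-way ANOVA with Dunnett's test. Drug dilutions are made in buffer with 1 mg/mL BSA, from 10 mM DMSO/2-mercaptoethanol stocks.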

| SMILES | Ki [1] [µM] | Ke [2] [µM] | Ke [3] [nM] | Ki [4] [µM] | Ki (Mu-type opioid receptor [5]) [µM] | Ki (Mu-type opioid receptor [6]) [µM] | Ratio Ki [7] | Ratio Ki [8] | Activity [2] | Activity [3] | Activity (Mu-type opioid receptor [5]) | Emax [9] [%] | EC50 [3] [µM] | Ke (Mu-type opioid receptor [5]) [nM] |
| --- | --- | --- | --- | --- | --- | --- | --- | --- | --- | --- | --- | --- | --- | --- |
| COC(=O)[C@@H]1C[C@H](OC(C)=O)C(=O)[C@H]2[C@@]1(C)CC[C@H]1C(=O)O[C@H](C3=C[C@@H](OC)O[C@H]3OC)C[C@]21C | > 10 | 1.28 | 2370 | 0.18 | 2.93 | 3.74 | > 55 | 21 |  |  |  |  |  |  |
| COC(=O)[C@@H]1C[C@H](OC(C)=O)C(=O)[C@H]2[C@@]1(C)CC[C@H]1C(=O)OC([C@]3(O)[C@@H](OC)O[C@@H](OC)[C@H]3OC(C)=O)C[C@]21C (some centres not stated) | > 10 |  |  | > 10 |  | > 10 |  |  |  |  |  |  |  |  |
| COC(=O)[C@@H]1C[C@H](O)C(=O)[C@H]2[C@@]1(C)CC[C@H]1C(=O)O[C@H](c3ccoc3)C[C@]21C [SALVINORIN B] | > 10 |  |  |  |  | > 10 |  |  |  |  |  |  |  |  |
| COC(=O)[C@@H]1C[C@H](OC(C)=O)C(=O)[C@H]2[C@@]1(C)CC[C@H]1C(=O)O[C@H](C3=NCCO3)C[C@]21C | > 10 |  |  | 0.3 |  | > 10 | > 30 | > 30 |  |  |  |  |  |  |
| COC(=O)[C@@H]1C[C@H](OC(C)=O)C(=O)[C@H]2[C@@]1(C)CC[C@H]1C(=O)O[C@H]([C@@H]3C[C@@H](OC)O[C@H]3OC)C[C@]21C | > 10 |  |  | 0.125 |  | > 10 | > 80 | > 80 | inactive | inactive | inactive |  |  |  |
| COC(=O)[C@@H]1C[C@H](OC(C)=O)C(=O)[C@H]2[C@@]1(C)CC[C@H]1C(=O)OCC[C@]21C | > 10 |  |  | 3.4 |  | > 10 | > 3 | > 3 |  |  |  |  |  |  |
| COC(=O)[C@@H]1C[C@H](OC(C)=O)C(=O)[C@H]2[C@@]1(C)CC[C@H]1C(=O)O[C@H](c3nc(C)no3)C[C@]21C | > 10 |  | 360 | 0.056 | 0.43 | > 10 | > 170 | > 170 | inactive |  |  |  |  |  |
| COC(=O)[C@@H]1C[C@H](OC(C)=O)C(=O)[C@H]2[C@@]1(C)CC[C@H]1C(=O)O[C@H]([C@@H]3C[C@@H](OC)O[C@@H]3OC)C[C@]21C | > 10 | > 10 |  | 0.025 | 1.37 | > 10 | > 400 | > 400 |  |  |  | 95 | 2.35 |  |
| COC(=O)[C@@H]1C[C@H](OC(C)=O)C(=O)[C@H]2[C@@]1(C)CC[C@H]1C(=O)O[C@H](C3CCOC3)C[C@]21C (some centres not stated) | > 10 |  |  | 0.014 |  |  |  |  |  |  |  |  |  |  |
| COC(=O)[C@@H]1C[C@H](OC(C)=O)C(=O)[C@@H]2[C@@]3(C)C[C@@H](c4nc(C)no4)OC(=O)[C@H]3CC[C@]21C | > 10 | 4.23 | 5680 | 0.99 | 1.53 | > 10 | > 10 | > 10 |  |  |  |  |  |  |
| COC(=O)[C@@H]1C[C@H](OC(C)=O)C(=O)[C@H]2[C@@]1(C)CC[C@H]1C(=O)OC([C@]3(O)[C@H](OC)O[C@H](OC)[C@H]3OC(C)=O)C[C@]21C (some centres not stated) | > 10 |  |  | > 10 |  | > 10 |  |  |  |  |  |  |  |  |
| COC(=O)[C@@H]1C[C@H](OC(C)=O)C(=O)[C@H]2[C@@]1(C)CC[C@H]1C(=O)O[C@H](C3=C[C@@H](OC)O[C@@H]3OC)C[C@]21C | > 10 | 3.28 | 9700 | 0.42 | 2.32 | 3.19 | > 23 | 8 |  |  |  |  |  |  |
| COC(=O)[C@@H]1C[C@H](OC(C)=O)C(=O)[C@H]2[C@@]1(C)CC[C@H]1C(=O)O[C@H](C3=CC(=O)OC3O)C[C@]21C (some centres not stated) |  | 2.83 | 440 |  |  |  |  |  |  |  |  |  |  | 760 |
| COC(=O)[C@@H]1C[C@H](OC(C)=O)C(=O)[C@H]2[C@@]1(C)CC[C@H]1C(=O)O[C@H](c3ccoc3Br)C[C@]21C | 7.62 |  |  |  |  | 1.45 |  |  |  |  |  | 104 |  |  |
| COC(=O)[C@@H]1C[C@H](OC(C)=O)C(=O)[C@@H]2[C@@]3(C)C[C@@H]([C@]4(O)[C@@H](OC)O[C@@H](OC)[C@H]4O)CC(=O)[C@@H]3CC[C@]21C [SALVINICIN B] | > 10 |  |  | 7.02 |  | > 10 | 1.4 | 1.4 |  |  |  |  |  |  |
| COC(=O)[C@@H]1C[C@H](OC(C)=O)C(=O)[C@H]2[C@@]1(C)CC[C@H]1C(=O)O[C@H](C3CC(OC)OC3OC)C[C@]21C (some centres not stated) | > 10 |  |  | 0.04 |  | 4.81 | > 250 | 120 |  |  |  |  |  |  |
| COC(=O)[C@@H]1C[C@H](OC(C)=O)C(=O)[C@H]2[C@@]1(C)CC[C@H]1C(=O)O[C@H](C3=CC(OC)OC3OC)C[C@]21C (some centres not stated) | > 10 |  |  | 0.44 |  | > 10 | > 20 | > 20 |  |  |  |  |  |  |
| COC(=O)[C@@H]1C[C@H](OC(C)=O)C(=O)[C@H]2[C@@]1(C)CC[C@H]1C(=O)O[C@H]([C@@H]3CCOC3)C[C@]21C | > 10 |  |  | 0.0037 |  | 9.79 |  |  | inactive |  | inactive | 81 | 0.75 |  |
| COC(=O)[C@@H]1C[C@H](OC(C)=O)C(=O)[C@@H]2[C@@](C)(CCC3CCOC3)[C@H](C(=O)O)CC[C@]21C (some centres not stated) | > 10 |  |  | 0.91 |  | > 10 | > 10 | > 10 |  |  |  |  |  |  |
| COC(=O)[C@@H]1C[C@H](OC(C)=O)C(=O)[C@H]2[C@@]1(C)CC[C@H]1C(=O)O[C@H]([C@]3(O)[C@H](OC)O[C@H](OC)[C@H]3O)C[C@]21C [SALVINICIN A] | > 10 |  |  | 0.39 |  | > 10 | > 26 | > 26 |  |  |  |  |  |  |
